# This sample holds only a part of the variants without activity.
# B1: tRNA (parent)
# chain: GUUCCGUUGGCGUAAUGGUAACGCGUCUCCCUCCUAAGGAGAAGACUGCGGGUUCGAGUCCCGUACGGAACG
# Variants of: B1
# Assay: yeast fitness relative to wild type (ratio to wild type); higher = fitter; tRNA-Arg(CCU), competitive growth, 37 C, YPD
# Outline: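 For this measurement, the tRNA-Arg(CCU) gene was varied by chemical synthesis at a 3% per-site mutation rate across 69 sites, and each variant was placed at the native genomic locus in Saccharomyces cerevisiae. The pooled strains went through a 24-hour competition in YPD at 37°C in six parallel replicates, with amplicons from start and end populations read by 100-nucleotide paired-end sequencing. Darwinian fitness relative to wild type followed from the change in each genotype's frequency. Genotypes needed ≥ 100 starting reads, and estimates < 0.5 were set to 0.5.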
row,Variant,yeast fitness
1,C11G A15C U47G,≤ 0.5
2,C11G A37C C46G G48A C49U,≤ 0.5
3,C11G A40C C61U,≤ 0.5
4,C11G A15G C22A A37U A65C C66G,≤ 0.5
5,C11G A14C G18C C29G C49U A65C,≤ 0.5
6,C11G A45C U47C C61U A69G,≤ 0.5
7,C11G A20U C30G C49G U53G,0.571
8,C11G A21U C31G,≤ 0.5
9,C11G A15C C34U G48A C55U,0.759
10,C11G A20U C30G C34A A43C A69C,0.76
11,C11G A40G,0.567
12,C11G A57C C60U,≤ 0.5
13,C11G A14G U35A C66U,0.535
14,C11G A70G,0.581
15,C11G A70U,0.655
16,C11G A15U C31A G58C A70C,≤ 0.5
17,C11G A20C C55A G67C,≤ 0.5
18,C11G A21U A40U U54A,0.681
19,C11G C22A C31A A40G,≤ 0.5
20,C11G A14G G63A C66U,≤ 0.5
21,C11G A21G C31G A42G,≤ 0.5

row,Variant,yeast fitness
1,C11G A45U G50A G63A U64A,0.668
2,C11G A42G A45U U47C U64C A70C,≤ 0.5
3,C11G A14U G17A A36G G41A U53A G58C A70C,≤ 0.5
4,C11G A37C C62G C66U,≤ 0.5
5,C11G A15G U26A U32A G38A A40C,0.546
6,C11G A37C A42G,≤ 0.5
7,C11G A20G C24U U28C,≤ 0.5
8,C11G A20C A42C C49U A57U,≤ 0.5
9,C11G A15U C24G A40G C61A,≤ 0.5
10,C11G A15C C24U A43U C66U,≤ 0.5
11,C11G A15G C33G G52C A69C,≤ 0.5
12,C11A U47C C62A,≤ 0.5
13,C11G A42G A45U,≤ 0.5
14,C11G A15U C22U A42G C66U,≤ 0.5
15,C11G A14G G17A G48C C62U C66G A70G,≤ 0.5
16,C11G A20U G38C G50A,0.569
17,C11G A42U C49G G58C A69U,≤ 0.5
18,C11G A15G C33G A37G,≤ 0.5
19,C11G A36G G67U A69C,≤ 0.5
20,C11A U53G,0.577
21,C11A U59G G63C,≤ 0.5

row,Variant,yeast fitness
1,C11G A15G U54G,≤ 0.5
2,C11G A14U G17A C61G C62G,≤ 0.5
3,C11G A37U C55U A57C,≤ 0.5
4,C11G A37C G51A G67A,≤ 0.5
5,C11G A40G C60U U64C,≤ 0.5
6,C11G A15G U26A U32A G38A A40C G58A,≤ 0.5
7,C11G A20C C24G A37G,0.542
8,C11G A45G,0.636
9,C11G A14U A21U A69U,≤ 0.5
10,C11G A42C G68C,≤ 0.5
11,C11G A37G G52C A70U,0.57
12,C11A U47C,0.689
13,C11G A20C C24G,≤ 0.5
14,C11G A14G A21U A40U U54A C55U,≤ 0.5
15,C11G A42C A57U,0.564
16,C11G A20U C24A G25C A40G G58C,≤ 0.5
17,C11G A14U G17A A36G G41A,0.582
18,C11G A36U U54A U64C A69U,≤ 0.5
19,C11G A37C C46G G48A,≤ 0.5
20,C11G A20C C24G C66U,≤ 0.5
21,C11G A14U A42U,0.638

row,Variant,yeast fitness
1,C11G A20C A43G U59C,≤ 0.5
2,C11G A65U A69U,0.625
3,C11A U54C,0.596
4,C11A U54A,0.602
5,C11G A40G C61A,0.605
6,C11G A21U C55U,≤ 0.5
7,C11G A45G G67A,0.539
8,C11G A15G C22A U26A A40U C49U,≤ 0.5
9,C11A U54C A57U,0.565
10,C11G A36U A45U G51C C55U,≤ 0.5
11,C11G A65G,0.696
12,C11G A65U,0.656
13,C11G A65C,0.594
14,C11G A15U C34A A42C G48A C55U,≤ 0.5
15,C11G A20C A42C A57U,≤ 0.5
16,C11G A45U C61G,≤ 0.5
17,C11G A20G C62A,≤ 0.5
18,C11G A21U U26C U53G,0.696
19,C11G A21C A36U,0.511
20,C11G C22A C31U A42G,0.659
